Results: ChEMBL document CHEMBL1150166, “Cytotoxic 3,20-epoxy-ent-kaurane diterpenoids from Isodon eriocalyx var. laxiflora” (J Nat Prod, 2002)
In brackets after ≈: the same amount, converted by molar mass.

What was measured:
K562 = test: Cytotoxicity against human K562 cells after 48 hrs by MTT assay; assay type: functional, cell-based; conditions: K562, 48 h
How it was run: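 Log-phase K562 cells (5 × 10⁴ cells/mL) were exposed in quadruplicate to 10⁻⁴ to 10⁻⁸ g/L drug for 48 h at 37 °C under 5% CO₂. MTT (5 mg/mL) was then added for 4 h, and formazan was dissolved in 10% SDS/5% isobutanol/HCl for 12 h at room temperature. OD was read at 570 and 630 nm. Controls were saline or DMSO, with cisplatin as the positive control.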

T-24 = test: Cytotoxicity against human T24 cells after 72 hrs by SRB assay; conditions: T-24, 72 h
A549 = test: Cytotoxicity against human A549 cells after 72 hrs by SRB assay; conditions: A549, 72 h

## CC1(C)[C@H]2[C@H](O)C(=O)[C@@]34C[C@@H](CC[C@H]3[C@@]23CO[C@@H]1CC3=O)[C@@H](CO)C4=O [LAXIFLORIN K]
K562
  IC50: 11.9 mg/L (≈ 32.8 µM)
T-24
  IC50: 1750 mg/L (≈ 4840 µM)

## C=C1[C@@H]2CC[C@@H]3[C@](C2)(C(=O)[C@@H](O)[C@@H]2C(C)(C)[C@H]4CC(=O)[C@@]32CO4)[C@@H]1O [LAXILORIN L]
K562
  IC50: 1.13 mg/L (≈ 3.25 µM)
T-24
  IC50: 5.16 mg/L (≈ 14.9 µM)
A549
  IC50: 24.7 mg/L (≈ 71.2 µM)

## C=C1C(=O)[C@]23C[C@H]1CC[C@H]2[C@]12CO[C@H](CC1=O)C(C)(C)C2=C(O)C3=O [MAOECRYSTAL P]
K562
  IC50: 0.132 mg/L (≈ 0.386 µM)
T-24
  IC50: 0.0512 mg/L (≈ 0.15 µM)
A549
  IC50: 69.5 mg/L (≈ 203 µM)

## C=C1[C@@H](OC(C)=O)[C@]23C[C@@]1(O)CC[C@H]2[C@]12CO[C@H](CC1=O)C(C)(C)[C@H]2[C@H](O)C3=O [LAXIFLORIN M]
K562
  IC50: 219 mg/L (≈ 541 µM)

## C=C1C(=O)[C@]23C[C@H]1CC[C@H]2[C@]12CO[C@H](CC1=O)C(C)(C)[C@H]2[C@H](O)C3=O [LAXIFLORIN J]
K562
  IC50: 0.473 mg/L (≈ 1.37 µM)
T-24
  IC50: 0.314 mg/L (≈ 0.912 µM)
A549
  IC50: 49.1 mg/L (≈ 142 µM)
